PMI act hi M6P = human PMI activators, high substrate, primary screen, biochemical, fluorescence intensity, near-saturating mannose 6-phosphate | coupled PMI enzyme assay, resazurin fluorescence, 20 min; stronger effect = higher value; 1 = untreated enzyme, 0 = substrate-free blank | activation factor at 20 µM | 190,000 compounds, 0.34% hits;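 active = activation factor of 2 or more at 20 µM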
Target sequence (P34949 whole entry, looked up): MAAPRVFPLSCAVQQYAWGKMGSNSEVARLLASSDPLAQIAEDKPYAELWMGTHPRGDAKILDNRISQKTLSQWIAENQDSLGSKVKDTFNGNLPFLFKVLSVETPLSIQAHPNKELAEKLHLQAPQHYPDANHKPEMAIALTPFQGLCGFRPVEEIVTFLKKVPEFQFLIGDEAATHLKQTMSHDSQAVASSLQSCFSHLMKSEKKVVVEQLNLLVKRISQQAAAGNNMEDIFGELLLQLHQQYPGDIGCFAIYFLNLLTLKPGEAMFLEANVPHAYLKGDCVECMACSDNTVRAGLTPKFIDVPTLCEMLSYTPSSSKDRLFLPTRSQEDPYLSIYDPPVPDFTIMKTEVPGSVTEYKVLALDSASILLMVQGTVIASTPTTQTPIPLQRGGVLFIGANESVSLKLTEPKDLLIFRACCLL
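test system = human PMI in coupled enzyme assay | medium = HEPES-buffered pH 7.4 with magnesium and detergent | also added = 1.0 mM mannose-6-phosphate substrate with 0.22 mM NADP+ | compound = 20 µM single dose | times = 20 min incubation at room temperature | measured by = resorufin fluorescence (Ex 544/Em 590 nm) from resazurin via diaphorase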
TNAP inh no acc = human TNAP enzyme inhibitors, primary screen, biochemical, luminescent, no phosphate acceptor, uHTS; inhibition, % at 20 µM; Alkaline phosphatase, tissue-nonspecific isozyme (Homo sapiens), P05186; AID 1012, 2008; purified TNAP, CDP-star luminescence, 30 min; 200,000 compounds, 0.26% hits;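 active = tissue-nonspecific alkaline phosphatase inhibition above about 50% at 20 µM in the single-dose screen, limit read from the data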;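 also: 0% = DMSO negative control and 100% = EDTA positive control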
PMI activator = activators of human PMI, primary screen, biochemical, fluorescence intensity, near-Km mannose 6-phosphate. Mannose-6-phosphate isomerase (Homo sapiens), P34949. purified human PMI, coupled resazurin fluorescence, 20 min; stronger effect = higher value; 1 = vehicle control, 0 substrate-free wells. activation factor at 20 µM. 190,000 compounds, 0.005% hits;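 active = activation factor of 2 or more at 20 µM, relative to plate controls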
TNAP inh hiacc = human TNAP enzyme inhibitors, primary screen, biochemical, luminescent, high phosphate acceptor level, uHTS | inhibition, % at 20 µM | 200,000 compounds, 0.03% hits | purified TNAP, CDP-star luminescence, 1 M DEA | AID 1135, 2008 | Alkaline phosphatase, tissue-nonspecific isozyme (Homo sapiens), P05186;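 active = over 50% inhibition of tissue-nonspecific alkaline phosphatase at 20 µM in the single-dose screen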;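 also: plate controls were DMSO wells for no effect and EDTA-quenched wells as full inhibition for full effect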
TNAP act hi DEA = TNAP activators at high phosphate acceptor level, primary screen, biochemical, luminescence, uHTS. purified TNAP, CDP-star luminescence, 1 M DEA, 30 min; stronger effect = higher value; 0 = EDTA background, 1 = DMSO-only activity. activation factor at 20 µM. 200,000 tested, under 10 active. AID 1136, 2008;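 active = activation factor at least 2 at 20 µM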
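Assay system: human TNAP; Input: enzyme diluted 1/800 final; Reagent: CDP-star luminogenic substrate at 100 µM final; Timing: 30 min, room temperature; Signal: luminescence; Evaluation: TNAP activation factor scaled between EDTA and DMSO control wells.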
Rad51 HR inh = human RAD51 strand exchange inhibitors, primary screen, biochemical, fluorescence; 200,000 compounds, 0.085% hits; inhibition, % at 10 µM; DNA repair protein RAD51 homolog 1 (Homo sapiens), Q06609; hRad51 DNA strand exchange, fluorescence dequenching;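 active = inhibition above 40% at the single screening dose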;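 also: 0% = DMSO control wells and 100% = blanks with heterologous ssDNA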
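System: hRad51 filaments on single-stranded DNA; reagent: Fluorescein- and BHQ1-tagged 47-mer duplex; compound dosing: one concentration, 10 µM final; timing: filaments 15 min 37 °C, then compound 30 min; measured by: fluorescein emission 520 nm, excitation 485 nm; benchmarks: per-plate controls and blanks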
Starred values were filed as active, the others as inactive; / = no result shown. An excerpt weighted towards active compounds, which were near 0.6% of everything screened.

SMILES	PMI act hi M6P	TNAP inh no acc	PMI activator	TNAP inh hiacc	TNAP act hi DEA	Rad51 HR inh
CCOC(=O)C1(C)/C(=N/Nc2cccc(Cl)c2)C(=O)C(=O)N1c1ccccc1 (stereo not drawn)	2.3*	16.1	1.4	14.7	0.9	-6.2
CCOc1ccc2[nH]c(=O)c(CN(CCOC)C(=O)N3CCOCC3)cc2c1	0.9	-12.0	0.9	-8.1	1.1	5.4
CCCCc1nn2c(N)c(/C=C3\C=Nc4ccccc43)c(=O)nc2s1	1	66.1*	1	9.6	0.9	/
CCOC(=O)C1=C(N)N(c2ccccc2Oc2ccccc2)C(=O)C1	1	-15.0	1	-6.1	1.1	19.7
CCCOc1ccccc1N/C(=N/c1nc(C)cc(C)n1)NC(=O)COc1ccc(OC)cc1	0.9	-13.8	0.9	-4.1	1	96.7*
COC(=O)/C=C/c1ccc(-n2cncn2)cc1	1.1	-9.9	1.2	-1.9	1	13.5
CCOC(=O)C1=NN(C(=O)COc2ccccc2)C(O)(c2ccc(Br)cc2)C1 (stereo not drawn)	0.9	50.7*	0.9	2.0	1	-101.4
COc1cccc(N/C(SC)=C(/C#N)C(N)=O)c1	1.1	-8.8	1	-1.4	1	-1.5
Cc1cccc(C)c1OCc1nnc2c3cnn(C)c3ncn12	0.8	73.7*	0.8	-2.1	1	-1.9
CCN(CC)C(=O)CSc1nc2ncccc2[nH]1	1	48.7	1	-4.2	1	4.4
O=C1C2C3C=CC(C3)C2C(=O)N1c1cccc(N2C(=O)C3C4C=CC(C4)C3C2=O)n1 (stereo not drawn)	0.9	-8.2	0.9	-2.6	1	-0.9
Fc1ccc(N/N=C/c2ccc(N3CCOCC3)cc2)c(F)c1	2.2*	-4.3	1.7	0.1	1	2.0
COc1ccc(-n2c(SCC(=O)Nc3ccc([N+](=O)[O-])cc3OC)nc3ccccc32)cc1	0.9	-5.0	0.8	-0.3	1	15.6
Cc1cc(O)c(/C=N/Nc2ccccc2)c(=O)o1	2*	-2.4	1.5	1.9	1	2.0
C/C(=N\Nc1cccc2cccnc12)c1ccc(C)cc1	2.1*	-23.4	1.6	-1.3	1	1.2
CC(=O)C1=C(O)CC(c2ccccc2)CC1=NCCc1c(C)[nH]c2ccccc12 (stereo not drawn)	0.9	-1.2	0.8	1.1	1	-1.2
Cc1cc(C)nc(NN2C(=O)/C(=C/c3ccc(O)cc3)SC2=S)n1	0.9	93.8*	1	43.3	0.6	-37.7
O=C(O)C[C@H]1c2cc(F)ccc2S(=O)(=O)N1Cc1ccccc1	/	/	/	/	/	6.6
O=C(C[n+]1ccccc1)N1c2ccccc2Sc2ccccc21	1	-8.0	1	-6.5	1.1	5.1
COc1ccc(C2NC(=O)CS2)cc1OC (stereo not drawn)	1.1	-6.3	1.2	-9.8	1.1	-2.2
CCCC(=O)N(c1ccccc1)C1C=CS(=O)(=O)C1 (stereo not drawn)	1.1	-16.2	1.2	-1.5	1	-11.7
CC(C)Oc1ccc(C(=O)O)c(C(=O)O)c1	1	-4.3	1	0.2	1	9.9
CC1CC2(CC(C)(C(=O)CSc3n[nH]c(-c4ccccc4Cl)n3)OC2=O)C(=O)O1 (stereo not drawn)	1.3	52.9*	1	-3.4	1	7.9
CN(C)c1ccc(/C=N/Nc2ccc(-n3ccnc3)nn2)cc1	2.2*	9.1	1.7	5.2	0.9	17.0
CCOC(=O)c1cc(NC(=O)c2ccc(C)cc2)c(=O)oc1C(F)(F)F	2.6*	-0.8	1.7	-3.6	1	/
